# Screens (PubChem)
# The list is not random: actives were taken first. Their share in the collection is about 9.4%.
# L major viab: reduces viability of Leishmania major promastigotes | resazurin fluorescence viability | 200,000 tested, 9% active | inhibition, % at 10 µM; in the data active means inhibition above about 50%;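 further: promastigotes grown with compound for 44 hours at 28 °C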
# Beta apoptosis: blocks beta cell apoptosis; INS-1E cytokine-induced death, ATP luminescence, 48 h; percent of positive-control rescue, neutral wells zero; AID 435005; protection from apoptosis, % (concentration not given with the values); 300,000 tested, 0.8% active;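 active means Every replicate reaches about 75%, or at least half do and their mean reaches it too, limit read from the data; inconclusive means At least half of replicates reach the limit but their mean does not; inactive means Under half of replicates reach the limit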;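 further: 0% = cytokine-treated negative control wells and 100% = positive control rescue; higher means more ATP so stronger rescue from cytokine killing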
# CSC inhib: blocks cancer stem cells | cancer stem cell-like cells viability, luminescence | 300,000 tested, 1.1% active | inhibition, % at 7.5 µM; in the data active means inhibition above about 75%; inconclusive means no clear call, values can overlap the other calls; tested in HMLE shEcad cells
# Mdm2-MdmX inh: disrupts the human Mdm2-MdmX interaction; SaOS-2 split-luciferase Mdm2/MdmX complementation, luminescence; 330,000 tested, 3% active; O15151+Q00987; AID 485346; inhibition, % at 8 µM;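 active means inhibition of at least 50% at 8 µM in the primary screen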
# Target sequence (O15151 whole entry, looked up): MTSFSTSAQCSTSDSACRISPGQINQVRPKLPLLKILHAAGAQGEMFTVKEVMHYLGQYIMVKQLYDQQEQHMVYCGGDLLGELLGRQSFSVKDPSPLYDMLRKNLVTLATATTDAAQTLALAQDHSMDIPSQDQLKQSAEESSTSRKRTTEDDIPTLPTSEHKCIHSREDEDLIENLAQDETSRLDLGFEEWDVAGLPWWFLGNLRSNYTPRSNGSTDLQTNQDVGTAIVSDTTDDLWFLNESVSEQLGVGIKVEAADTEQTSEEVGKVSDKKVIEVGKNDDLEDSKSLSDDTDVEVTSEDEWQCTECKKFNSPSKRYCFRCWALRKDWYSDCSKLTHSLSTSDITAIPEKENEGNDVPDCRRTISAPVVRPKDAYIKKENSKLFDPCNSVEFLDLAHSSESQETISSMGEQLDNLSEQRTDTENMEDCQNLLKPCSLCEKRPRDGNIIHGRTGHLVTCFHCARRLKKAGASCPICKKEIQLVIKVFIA
# Target sequence (Q00987 whole entry, looked up): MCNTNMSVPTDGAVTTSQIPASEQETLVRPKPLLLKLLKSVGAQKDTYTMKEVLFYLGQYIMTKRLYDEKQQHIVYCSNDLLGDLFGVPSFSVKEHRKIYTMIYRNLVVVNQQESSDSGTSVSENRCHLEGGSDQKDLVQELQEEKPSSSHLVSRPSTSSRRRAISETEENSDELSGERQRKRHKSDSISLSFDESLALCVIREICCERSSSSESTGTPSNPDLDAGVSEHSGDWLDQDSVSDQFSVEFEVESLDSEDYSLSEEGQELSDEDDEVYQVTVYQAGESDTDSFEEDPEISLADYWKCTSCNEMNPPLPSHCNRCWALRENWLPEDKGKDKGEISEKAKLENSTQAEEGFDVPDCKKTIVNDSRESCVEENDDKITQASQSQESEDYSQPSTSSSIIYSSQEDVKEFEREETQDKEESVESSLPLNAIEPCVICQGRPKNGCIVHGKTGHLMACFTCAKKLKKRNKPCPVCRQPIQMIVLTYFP
# T cruzi inh: blocks replication of Trypanosoma cruzi; 300,000 tested, 1.4% active; T. cruzi beta-gal in NIH3T3, luminescence, 90 h; AID 1885; inhibition, % (concentration not given with the values);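 active means mean inhibition across valid replicates above about 55%, limit read from the data; inconclusive means mean below that limit but half or more replicates reach it; inactive means mean below it, under half of replicates reach it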;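 further: signal also drops with host cell toxicity which is not excluded here; 0% = plate median of DMSO wells and 100% = zero luminescence signal; higher percent means less beta-gal luminescence so fewer parasites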
#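 System: Mouse NIH/3T3 fibroblasts infected with β-gal-expressing T. cruzi Tulahuen C4 | Quantity: NIH/3T3 cells, 5,000 per well | Reagent: 5000 reporter trypomastigotes per well | Dosing: Compound pinned at 50 nL/well, DMSO | Schedule: 3 h host attachment, then at least 90 h co-culture | Detection: GalScreen luminescence, 60 min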
# SKKanGAS inh: SKKanGAS growth inhibition | S. pyogenes SKKanGAS, kanamycin growth, BacTiter-Glo, 6 h | inhibition, % at 7.5 µM | 300,000 tested, 1.3% active | AID 1662;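 active means mean replicate score, as percent of positive control median, at least 50; inconclusive means mean below 50 but one replicate at or above 50; inactive means mean and every replicate below 50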;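 further: strain carries kanamycin resistance gene driven by streptokinase promoter and grows in 40 µg/ml kanamycin; loss of luminescence reflects streptokinase promoter inhibition or plain growth inhibition; 0% = median of DMSO wells and 100% = positive control at its reference dose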
# Numbers without * were called inactive; ? = inconclusive; / = not tested or not shown.
SMILES,L major viab,Beta apoptosis,CSC inhib,Mdm2-MdmX inh,T cruzi inh,SKKanGAS inh
CC(=O)OC(C)(C)/C=C/C(=O)[C@](C)(O)[C@H]1[C@H](O)C[C@@]2(C)[C@@H]3CC=C4[C@H](C[C@H](O)C(=O)C4(C)C)[C@]3(C)C(=O)C[C@]12C,52*,/,/,/,/,/
COc1ccc(Cn2c(O)c(/C=N/NC(=O)c3ccccc3O)c(=O)[nH]c2=O)cc1,-14,-5,40,-18,-28,27
O=C(c1ccc2c(c1)OCO2)C1CCCN(Cc2c(F)cccc2Cl)C1 (stereo unspecified),/,-9,8,2,18,4
CCOC(=O)N(CC)c1ccc(C(O)(C(=O)OCC)C(F)(F)F)cc1 (stereo unspecified),98*,2,-4,2,10,6
CNC(=O)N(C)c1ccc(C(O)(C(=O)OC)C(F)(F)F)cc1 (stereo unspecified),/,-3,0,5,-10,18
O=c1c2ccccc2nc(SCC2CCCCO2)n1-c1ccccc1 (stereo unspecified),76*,-1,4,-17,30,8
CCCN1CCCC(C(=O)c2cc(C)c(OC)c(C)c2)C1 (stereo unspecified),/,/,62,5,-2,17
O=C(N/N=C/c1c(O)n(Cc2ccccc2)c(=O)[nH]c1=O)c1ccccc1O,-12,-6,46,-9,-1,84*
O=C(O)CSC(=S)N1CC2CC(C1)c1cccc(=O)n1C2 (stereo unspecified),-4,-5,-7,9,-4,2
CCOC(=O)c1sc(N=Nc2c(O)[nH]c(=O)[nH]c2=O)c(C(=O)OCC)c1C,59*,-6,-8,14,-19,3
Nc1cc(Cl)c2nonc2c1[N+](=O)[O-],98*,-1,36,/,/,/
O=C1CN=C(c2ccc(F)cc2)c2oc3ccccc3c2N1,9,6,-5,18,0,7
CCCNS(=O)(=O)c1ccc(OCC(=O)N2CCN(Cc3ccc4c(c3)OCO4)CC2)cc1,-5,7,/,7,6,-3
COc1ccc(CCNCc2ccc(SC)cc2)cc1,63*,-3,10,11,61*,12
CCCCCn1c(=O)c(C(=O)NCCc2ccccc2)c(O)c2ccccc21,/,18,52,-4,13,17
Cc1ccnc(-n2c(C)cc(C=C3C(=O)N(C)C(=S)N(C)C3=O)c2C)c1,51*,-7,-12,4,7,0
O=C(c1cccc2ccccc12)C1CCCN(C2CCC2)C1 (stereo unspecified),74*,-2,-8,-18,10,-1
Cc1ccccc1NS(=O)(=O)c1ccc(OCC(=O)N2CCN(C)CC2)cc1,/,4,-7,5,?,-2
CN(C)C(=O)Oc1ccc(Br)c2ccccc12,7,-9,9,-11,0,-6
S=P(Nn1cnnc1)(c1ccccc1)c1ccccc1,-3,9,2,2,-1,3
COCCCn1c(N)c(C(=O)NCCC(C)C)c2nc3ccccc3nc21,3,-2,40,24,26,14
CCn1cc(C=C2C(=O)N(C)C(=O)N(C)C2=O)c2ccccc21,/,/,-11,-14,11,1
CCCCn1c(N)c(C(=O)OCCOC)c2nc3ccccc3nc21,/,-7,-6,3,13,23
CC1(C)CN=C(Nc2nc3ccccc3s2)S1,8,-2,4,-62,-34,61*
O=C1NC(=S)NC(=O)C1=Cc1cccn1-c1ccc(O)cc1,100*,/,/,/,-64,8
SMILES,L major viab,Beta apoptosis,CSC inhib,Mdm2-MdmX inh,T cruzi inh,SKKanGAS inh
CC(=O)N(C1=NCCCS1)c1ccc(Cl)cc1,96*,-5,-32,-23,8,-18
O=C(N/N=C/c1c(O)n(CCc2ccccc2)c(=O)[nH]c1=O)c1ccncc1,-5,0,-8,/,2,23
N#Cc1c(N2CCNCC2)nc(-c2ccco2)c2c1CCCC2,/,6,-13,39,1,7
COc1cccc(CCNCc2c(F)cccc2F)c1,16,3,-6,30,14,-11
Cc1ccc(C(=O)Nc2ccc(Cl)cc2C(=O)c2ccccc2)cc1,99*,14,6,6,-13,/
Cc1cccc(NP(=O)(Oc2ccccc2F)Oc2ccccc2F)c1,57*,9,39,/,1,6
Cc1ccc(C(C)C)c(OCC#CCN2CCCC2)c1,25,-1,-13,-7,15,15
Cc1ccc(/C=C2/Sc3ccc(C(=O)N4CCC5(CC4)OCCO5)cc3NC2=O)cc1,/,-5,4,39,36,53*
COc1ccc(CCNCc2ccc(F)cc2)cc1OC,50*,1,3,7,39,0
O=C1NC(=O)N(Cc2ccccc2)C(=O)/C1=C/C=C/c1ccco1,/,-1,90*,15,-54,/
Cc1cccc(CSc2nc3c(cc2C#N)CN(C)CC3)c1,21,-1,37,17,59*,-1
CC(C(=O)Nc1ccc(Br)cc1C(=O)c1ccccc1)N1CCOCC1 (stereo unspecified),99*,-6,-29,1,7,13
CN(C)C(=O)Oc1ccc2c(=O)c(Oc3ccccc3Br)coc2c1,/,-5,-5,-4,5,-6
c1ccc2c(CN3CCN(C4CCCCC4)CC3)c[nH]c2c1,75*,5,2,16,1,-3
O=P(O)(O)Oc1ccccc1P(=O)(c1ccccc1)c1ccccc1,/,-4,-16,19,-3,-6
CCOc1ccc(NC(=O)C2C3c4ccccc4C(c4ccccc43)C2C(=O)O)cc1 (stereo unspecified),-10,-8,-14,7,6,1
COc1ccc(-c2nn(Cc3ccccc3)cc2C(=O)NC2CC2)cc1OC,/,-7,/,14,/,/
CC(C)CCn1c(N)c(C(=O)OCC2CCCO2)c2nc3ccccc3nc21 (stereo unspecified),54*,-2,8,-4,18,8
COC(=O)C1=C(c2ccccc2OCc2ccccc2)C[C@@H]2CC[C@H]1N2C(=O)NCCCOC(C)C,/,-5,4,12,/,/
Cc1oc(-c2ccccc2)nc1CN1C(=O)C(C)N=C(c2ccccc2F)c2cc(Cl)ccc21 (stereo unspecified),94*,5,29,17,33,10
Cc1cc(C=C2C(=O)N(C)C(=S)N(C)C2=O)c(C)n1-c1ccncc1,/,0,-7,9,-6,9
Clc1ccccc1CN1CCN(c2ccccc2)CC1,-7,/,/,-6,15,-3
CCOc1cccc(OCC)c2c(C)[n+](CC3CCCO3)c(C)c1-2 (stereo unspecified),93*,/,/,8,1,2
